# Source: ChEMBL document CHEMBL1139222, “Discovering potassium channel blockers from synthetic compound database by using structure-based virtual screening in conjunction with electrophysiological assay” (J Med Chem, 2007)
# Calls of active or inactive are those of the source. The calls are words filed in the database; no cut-off is given here.
# Tests used:
# Hippocampus [1] = experiment: Inhibition of delayed rectifier potassium current in Sprague-Dawley rat hippocampal neurons at 10 uM; format: functional, tissue-based
# Procedure, shortened: (§1)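 IK was recorded by whole-cell voltage clamp (21-23 °C, 3-4 MΩ KCl-based pipettes) in dissociated CA1 pyramidal neurons from 5- to 9-day-old Sprague-Dawley rats. Compound was applied intracellularly at the stated concentration. IK amplitude was measured at 300 ms latency, normalized and followed over time after application. Values are mean ± SEM, n = 5.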
# Hippocampus [2] = experiment: Inhibition of fast transient potassium current in Sprague-Dawley rat hippocampal neurons at 100 uM by whole cell voltage clamp method; format: functional
# Procedure, shortened: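 In the primary screen, 100 µM compound was dissolved in external solution and delivered by rapid solution changer to dissociated CA1 pyramidal neurons from 5- to 9-day-old Sprague-Dawley rats. Whole-cell voltage clamp was run at 21-23 °C, with series resistance compensated 75-85% and online leak subtraction. Fast transient K+ current (IA) was measured as peak amplitude.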
# Hippocampus [3] = experiment: Inhibition of delayed rectifier potassium current in Sprague-Dawley rat hippocampal neurons at 300 uM; format: functional, tissue-based; procedure, shortened: as §1
# [4] = Blockade of voltage-gated potassium channel assessed by inhibition of delayed rectifier potassium current in Sprague-Dawley rat hippocampal neurons by whole cell voltage clamp method; format: tissue-based; settings: Hippocampus
# Procedure, shortened: (§2)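 CA1 pyramidal neurons were acutely dissociated from 5- to 9-day-old Sprague-Dawley rats (500 µm minislices, protease XXIII 3 mg/mL, 32 °C, 8 min). Whole-cell voltage clamp was run at 21-23 °C with KCl 140 mM pipettes and leak subtraction. Compound was applied externally by rapid solution changer across a concentration range. IA was read as peak amplitude and IK at 300 ms latency. IC50 came from concentration-response curve fitting.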
# [5] = Blockade of voltage-gated potassium channel assessed as inhibition of fast transient potassium current in Sprague-Dawley rat hippocampal neurons by whole cell voltage clamp method; format: tissue-based; settings: Hippocampus; procedure, shortened: as §2
# Rattus norvegicus = organism: Rattus norvegicus; experiment: Selectivity for inhibition of delayed rectifier potassium current over inhibition of fast transient potassium current at potassium channel in Sprague-Dawley rat hippocampal neurons; format: tissue-based; settings: Hippocampus
# Hippocampus [6] = experiment: Inhibition of delayed rectifier potassium current in Sprague-Dawley rat hippocampal neurons at 100 uM; format: functional, tissue-based; procedure, shortened: as §1
# Hippocampus [7] = experiment: Inhibition of delayed rectifier potassium current in Sprague-Dawley rat hippocampal neurons at 30 uM; format: functional, tissue-based; procedure, shortened: as §1
# Hippocampus [8] = experiment: Inhibition of delayed rectifier potassium current in Sprague-Dawley rat hippocampal neurons at 1 mM; format: functional, tissue-based
# Procedure, shortened: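 CA1 pyramidal neurons acutely dissociated from 5- to 9-day-old Sprague-Dawley rats (protease XXIII 3 mg/mL, 32 °C, 8 min). Whole-cell voltage clamp at 21-23 °C, 3-4 MΩ electrodes with KCl pipet solution, 75-85% series-resistance compensation, online leak subtraction. Compound dissolved in external solution and delivered by rapid solution changer. IK amplitude read at 300 ms latency.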
Compound,Activity (Hippocampus [1]),inhibition at 100 µM (Hippocampus [2]),Activity (Hippocampus [3]),IC50 [4],IC50 [5],Ratio IC50 (Rattus norvegicus),Activity (Hippocampus [6]),Activity (Hippocampus [7]),Activity (Hippocampus [8])
Cc1ccc(S(=O)(=O)NCCOCCOCCOCCNS(=O)(=O)c2ccc(C)cc2)cc1,inactive,63%,inactive,2.1 µM,28 µM,13.3,,,
Cc1nc(-c2cccnc2)nc(NCCN)c1Cl,,9%,inactive,83 µM,244 µM,2.9,,,
NC(COc1ccccc1)c1ccc2c(c1)OCCO2 (stereo not given),,20%,,67 µM,737 µM,11,inactive,,
O=S(=O)(CCN1CCN(Cc2ccccc2)CC1)c1ccc(Cl)cc1,,11%,,60 µM,980 µM,16.3,inactive,,
NCCNS(=O)(=O)c1cccc2c(Cl)cccc12,,27%,,18 µM,124 µM,6.9,,inactive,
COc1ccc2c(CCN)c[nH]c2c1,,10%,,972 µM,524 µM,,,,inactive
